From ChEMBL document CHEMBL1140929, “Synthesis and evaluation of 18F-labeled 2-phenylbenzothiazoles as positron emission tomography imaging agents for amyloid plaques in Alzheimer's disease” (J Med Chem, 2009)

Tests used:
Format in all cases: ADME, organism-based
Liver [1] = test: Biodistribution in NMRI mouse liver assessed per gram of tissue at 3.7 MBq/mL, iv after 60 mins by gamma counting; conditions: in vivo, 1 h
Method in brief: (§1)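 Male NMRI mice (30-40 g) anaesthetised with 0.1 mL ip Hypnorm (fentanyl citrate 63 µg/mL, fluanisone 2 mg/mL). Each received 0.1 mL of HPLC-purified 18F tracer, diluted in 0.9% NaCl to 3.7 MBq/mL (ethanol ≤10%, THF ≤0.02%), via tail vein. Killed by decapitation at 2 or 60 min; blood and organs weighed and γ-counted. Background-corrected, expressed as %ID or %ID/g.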

[2] = Biodistribution in NMRI mouse spleen/pancreas at 3.7 MBq/mL, iv after 2 mins by gamma counting; conditions: in vivo; method in brief: as §1
Cerebellum [3] = test: Biodistribution in NMRI mouse cerebellum at 3.7 MBq/mL, iv after 60 mins by gamma counting; conditions: in vivo, 1 h; method in brief: as §1
Liver [4] = test: Biodistribution in NMRI mouse liver at 3.7 MBq/mL, iv after 2 mins by gamma counting; conditions: in vivo; method in brief: as §1
Cerebellum [5] = test: Biodistribution in NMRI mouse cerebellum at 3.7 MBq/mL, iv after 2 mins by gamma counting; conditions: in vivo; method in brief: as §1
Lung [6] = test: Biodistribution in NMRI mouse lung assessed per gram of tissue at 3.7 MBq/mL, iv after 2 mins by gamma counting; conditions: in vivo; method in brief: as §1
[7] = Biodistribution in NMRI mouse spleen/pancreas at 3.7 MBq/mL, iv after 60 mins by gamma counting; conditions: in vivo, 1 h; method in brief: as §1
Cerebellum [8] = test: Biodistribution in NMRI mouse cerebellum assessed per gram of tissue at 3.7 MBq/mL, iv after 2 mins by gamma counting; conditions: in vivo; method in brief: as §1
[9] = Biodistribution in NMRI mouse spleen/pancreas assessed per gram of tissue at 3.7 MBq/mL, iv after 2 mins by gamma counting; conditions: in vivo; method in brief: as §1
Blood [10] = test: Biodistribution in NMRI mouse blood at 3.7 MBq/mL, iv after 60 mins by gamma counting; conditions: in vivo, 1 h; method in brief: as §1
Kidney [11] = test: Biodistribution in NMRI mouse kidney assessed per gram of tissue at 3.7 MBq/mL, iv after 60 mins by gamma counting; conditions: in vivo, 1 h; method in brief: as §1
Kidney [12] = test: Biodistribution in NMRI mouse kidney assessed per gram of tissue at 3.7 MBq/mL, iv after 2 mins by gamma counting; conditions: in vivo; method in brief: as §1
Kidney [13] = test: Biodistribution in NMRI mouse kidney at 3.7 MBq/mL, iv after 2 mins by gamma counting; conditions: in vivo; method in brief: as §1
Blood [14] = test: Biodistribution in NMRI mouse blood assessed per gram of tissue at 3.7 MBq/mL, iv after 2 mins by gamma counting; conditions: in vivo; method in brief: as §1
Kidney [15] = test: Biodistribution in NMRI mouse kidney at 3.7 MBq/mL, iv after 60 mins by gamma counting; conditions: in vivo, 1 h; method in brief: as §1
Heart [16] = test: Biodistribution in NMRI mouse heart at 3.7 MBq/mL, iv after 60 mins by gamma counting; conditions: in vivo, 1 h; method in brief: as §1
Lung [17] = test: Biodistribution in NMRI mouse lung at 3.7 MBq/mL, iv after 60 mins by gamma counting; conditions: in vivo, 1 h; method in brief: as §1
[18] = Biodistribution in NMRI mouse cerebrum assessed per gram of tissue at 3.7 MBq/mL, iv after 2 mins by gamma counting; conditions: in vivo; method in brief: as §1
Lung [19] = test: Biodistribution in NMRI mouse lung assessed per gram of tissue at 3.7 MBq/mL, iv after 60 mins by gamma counting; conditions: in vivo, 1 h; method in brief: as §1
Heart [20] = test: Biodistribution in NMRI mouse heart assessed per gram of tissue at 3.7 MBq/mL, iv after 60 mins by gamma counting; conditions: in vivo, 1 h; method in brief: as §1
[21] = Biodistribution in NMRI mouse urine at 3.7 MBq/mL, iv after 2 mins by gamma counting; conditions: in vivo; method in brief: as §1
[22] = Biodistribution in NMRI mouse cerebrum at 3.7 MBq/mL, iv after 2 mins by gamma counting; conditions: in vivo; method in brief: as §1
Stomach [23] = test: Biodistribution in NMRI mouse stomach at 3.7 MBq/mL, iv after 60 mins by gamma counting; conditions: in vivo, 1 h; method in brief: as §1
Blood [24] = test: Biodistribution in NMRI mouse blood assessed per gram of tissue at 3.7 MBq/mL, iv after 60 mins by gamma counting; conditions: in vivo, 1 h; method in brief: as §1
Liver [25] = test: Biodistribution in NMRI mouse liver at 3.7 MBq/mL, iv after 60 mins by gamma counting; conditions: in vivo, 1 h; method in brief: as §1
Liver [26] = test: Biodistribution in NMRI mouse liver assessed per gram of tissue at 3.7 MBq/mL, iv after 2 mins by gamma counting; conditions: in vivo; method in brief: as §1
Cerebellum [27] = test: Biodistribution in NMRI mouse cerebellum assessed per gram of tissue at 3.7 MBq/mL, iv after 60 mins by gamma counting; conditions: in vivo, 1 h; method in brief: as §1
Heart [28] = test: Biodistribution in NMRI mouse heart assessed per gram of tissue at 3.7 MBq/mL, iv after 2 mins by gamma counting; conditions: in vivo; method in brief: as §1
Heart [29] = test: Biodistribution in NMRI mouse heart at 3.7 MBq/mL, iv after 2 mins by gamma counting; conditions: in vivo; method in brief: as §1
Lung [30] = test: Biodistribution in NMRI mouse lung at 3.7 MBq/mL, iv after 2 mins by gamma counting; conditions: in vivo
[31] = Biodistribution in NMRI mouse urine at 3.7 MBq/mL, iv after 60 mins by gamma counting; conditions: in vivo, 1 h; method in brief: as §1
Intestine [32] = test: Biodistribution in NMRI mouse intestine at 3.7 MBq/mL, iv after 2 mins by gamma counting; conditions: in vivo; method in brief: as §1
[33] = Biodistribution in NMRI mouse cerebrum assessed per gram of tissue at 3.7 MBq/mL, iv after 60 mins by gamma counting; conditions: in vivo, 1 h; method in brief: as §1
Stomach [34] = test: Biodistribution in NMRI mouse stomach at 3.7 MBq/mL, iv after 2 mins by gamma counting; conditions: in vivo; method in brief: as §1
[35] = Biodistribution in NMRI mouse cerebrum at 3.7 MBq/mL, iv after 60 mins by gamma counting; conditions: in vivo, 1 h; method in brief: as §1
Blood [36] = test: Biodistribution in NMRI mouse blood at 3.7 MBq/mL, iv after 2 mins by gamma counting; conditions: in vivo; method in brief: as §1
[37] = Biodistribution in NMRI mouse spleen/pancreas assessed per gram of tissue at 3.7 MBq/mL, iv after 60 mins by gamma counting; conditions: in vivo, 1 h; method in brief: as §1
Intestine [38] = test: Biodistribution in NMRI mouse intestine at 3.7 MBq/mL, iv after 60 mins by gamma counting; conditions: in vivo, 1 h; method in brief: as §1

Structure (SMILES)	Drug uptake (Liver [1])	Drug uptake [2]	Drug uptake (Cerebellum [3])	Drug uptake (Liver [4])	Drug uptake (Cerebellum [5])	Drug uptake (Lung [6])	Drug uptake [7]	Drug uptake (Cerebellum [8])	Drug uptake [9]	Drug uptake (Blood [10])	Drug uptake (Kidney [11])	Drug uptake (Kidney [12])	Drug uptake (Blood [14])	Drug uptake (Kidney [15])	Drug uptake (Heart [16])	Drug uptake (Lung [17])	Drug uptake [18]	Drug uptake (Lung [19])	Drug uptake (Heart [20])	Drug uptake [21]	also measured
[11CH3]Nc1ccc(-c2nc3ccc(O)cc3s2)cc1 [PITTSBURGH COMPOUND B]	5 % ID/g	0.6 %ID	0.03 %ID	15.6 %ID	0.17 %ID	3.6 % ID/g	0.1 %ID	1.6 % ID/g	4.7 % ID/g	2.7 %ID	9.1 % ID/g	19.9 % ID/g	3.1 % ID/g	4.8 %ID	0.3 %ID	0.3 %ID	3.6 % ID/g	1.3 % ID/g	2.1 % ID/g	0.2 %ID	Drug uptake (Kidney [13]): 10.3 %ID; Drug uptake [22]: 1.08 %ID; Drug uptake (Stomach [23]): 0.3 %ID; Drug uptake (Blood [24]): 1.1 % ID/g; Drug uptake (Liver [25]): 9.8 %ID; Drug uptake (Liver [26]): 7.9 % ID/g; Drug uptake (Cerebellum [27]): 0.31 % ID/g; Drug uptake (Heart [28]): 4.2 % ID/g; Drug uptake (Heart [29]): 0.6 %ID; Drug uptake (Lung [30]): 0.9 %ID; Drug uptake [31]: 24.4 %ID; Drug uptake (Intestine [32]): 12 %ID; Drug uptake [33]: 0.6 % ID/g; Drug uptake (Stomach [34]): 1.1 %ID; Drug uptake [35]: 0.18 %ID; Drug uptake (Blood [36]): 7.9 %ID; Drug uptake [37]: 0.7 % ID/g; Drug uptake (Intestine [38]): 42.5 %ID
Cc1ccc2nc(-c3ccc([18F])cc3)sc2c1	24.6 % ID/g	1.3 %ID	0.04 %ID	24.8 %ID	0.42 %ID	14.4 % ID/g	0.1 %ID	5.99 % ID/g	4 % ID/g	2.8 %ID	3.6 % ID/g	9.3 % ID/g	2.2 % ID/g	2.3 %ID	0.1 %ID	0.3 %ID	5.33 % ID/g	1.3 % ID/g	0.5 % ID/g	0.2 %ID	Drug uptake [22]: 1.62 %ID; Drug uptake (Stomach [23]): 1.1 %ID; Drug uptake (Blood [24]): 1.1 % ID/g; Drug uptake (Liver [25]): 51.8 %ID; Drug uptake (Liver [26]): 12 % ID/g; Drug uptake (Cerebellum [27]): 0.39 % ID/g; Drug uptake (Heart [28]): 5.4 % ID/g; Drug uptake (Heart [29]): 0.9 %ID; Drug uptake (Lung [30]): 3.6 %ID; Drug uptake [31]: 5.8 %ID; Drug uptake (Intestine [32]): 8.9 %ID; Drug uptake [33]: 0.27 % ID/g; Drug uptake (Stomach [34]): 1.3 %ID; Drug uptake [35]: 0.07 %ID; Drug uptake (Blood [36]): 5.7 %ID; Drug uptake [37]: 0.4 % ID/g; Drug uptake (Intestine [38]): 19.3 %ID
